Our source for the IC50, inhibition and Activity values is ChEMBL document CHEMBL5661979, “Pharmacological inhibition of BMK1 suppresses tumor growth through promyelocytic leukemia protein” (Cancer Cell, 2010).

For experiment [1], the target named is Serine/threonine-protein kinase ULK3 (Homo sapiens, UniProt Q6PHR2). The experiment in a line: Inhibition of ULK3 in human HeLa cells lysate pre incubated for 15 mins followed by ATP acyl phosphate probe addition and measured after 10 mins by LC-MS/MS analysis. The experiment is classed as subcellular.
Chain of Serine/threonine-protein kinase ULK3 (Q6PHR2 whole entry): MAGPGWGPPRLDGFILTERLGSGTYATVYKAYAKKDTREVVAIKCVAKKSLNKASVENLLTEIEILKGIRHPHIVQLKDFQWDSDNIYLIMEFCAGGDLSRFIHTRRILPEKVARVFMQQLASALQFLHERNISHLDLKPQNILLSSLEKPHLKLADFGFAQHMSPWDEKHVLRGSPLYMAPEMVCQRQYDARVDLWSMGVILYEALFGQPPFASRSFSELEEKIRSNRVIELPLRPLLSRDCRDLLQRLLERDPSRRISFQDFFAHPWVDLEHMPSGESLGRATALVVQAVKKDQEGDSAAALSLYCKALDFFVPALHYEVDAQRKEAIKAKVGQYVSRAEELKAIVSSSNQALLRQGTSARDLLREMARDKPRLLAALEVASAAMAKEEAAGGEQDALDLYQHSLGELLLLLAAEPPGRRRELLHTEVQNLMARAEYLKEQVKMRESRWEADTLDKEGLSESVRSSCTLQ
In experiment [2] the target is T1, Phosphatidylinositol 5-phosphate 4-kinase type-2 alpha (Homo sapiens, UniProt P48426).
T1 sequence (P48426 whole entry): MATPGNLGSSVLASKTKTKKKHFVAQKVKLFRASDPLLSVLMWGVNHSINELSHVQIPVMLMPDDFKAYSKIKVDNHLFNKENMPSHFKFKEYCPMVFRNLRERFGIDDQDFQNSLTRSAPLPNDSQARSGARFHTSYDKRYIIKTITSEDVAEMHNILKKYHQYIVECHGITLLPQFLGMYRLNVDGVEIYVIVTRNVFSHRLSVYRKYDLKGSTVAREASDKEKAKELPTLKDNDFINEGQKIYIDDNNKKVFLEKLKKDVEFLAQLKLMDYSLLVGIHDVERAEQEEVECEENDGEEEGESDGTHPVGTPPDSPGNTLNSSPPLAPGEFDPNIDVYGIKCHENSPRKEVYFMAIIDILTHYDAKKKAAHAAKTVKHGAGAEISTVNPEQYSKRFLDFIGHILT
The experiment in a line: Inhibition of PIP5K2A in human HeLa cells lysate pre incubated for 15 mins followed by ADP acyl phosphate probe addition and measured after 10 mins by LC-MS/MS analysis. Format: subcellular.

Experiment [3] addresses MAP/microtubule affinity-regulating kinase 3 (Homo sapiens, UniProt P27448). Briefly: Inhibition of MARK3 in human HeLa cells lysate at 10 uM pre incubated for 15 mins followed by ADP acyl phosphate probe addition and measured after 10 mins by LC-MS/MS analysis relative to control. The experiment is classed as subcellular. Conditions: time 25.0 min.
Experiment [4] has as its target T2, Serine/threonine-protein kinase TAO2 (Homo sapiens) (UniProt Q9UL54).
T2 sequence (whole entry): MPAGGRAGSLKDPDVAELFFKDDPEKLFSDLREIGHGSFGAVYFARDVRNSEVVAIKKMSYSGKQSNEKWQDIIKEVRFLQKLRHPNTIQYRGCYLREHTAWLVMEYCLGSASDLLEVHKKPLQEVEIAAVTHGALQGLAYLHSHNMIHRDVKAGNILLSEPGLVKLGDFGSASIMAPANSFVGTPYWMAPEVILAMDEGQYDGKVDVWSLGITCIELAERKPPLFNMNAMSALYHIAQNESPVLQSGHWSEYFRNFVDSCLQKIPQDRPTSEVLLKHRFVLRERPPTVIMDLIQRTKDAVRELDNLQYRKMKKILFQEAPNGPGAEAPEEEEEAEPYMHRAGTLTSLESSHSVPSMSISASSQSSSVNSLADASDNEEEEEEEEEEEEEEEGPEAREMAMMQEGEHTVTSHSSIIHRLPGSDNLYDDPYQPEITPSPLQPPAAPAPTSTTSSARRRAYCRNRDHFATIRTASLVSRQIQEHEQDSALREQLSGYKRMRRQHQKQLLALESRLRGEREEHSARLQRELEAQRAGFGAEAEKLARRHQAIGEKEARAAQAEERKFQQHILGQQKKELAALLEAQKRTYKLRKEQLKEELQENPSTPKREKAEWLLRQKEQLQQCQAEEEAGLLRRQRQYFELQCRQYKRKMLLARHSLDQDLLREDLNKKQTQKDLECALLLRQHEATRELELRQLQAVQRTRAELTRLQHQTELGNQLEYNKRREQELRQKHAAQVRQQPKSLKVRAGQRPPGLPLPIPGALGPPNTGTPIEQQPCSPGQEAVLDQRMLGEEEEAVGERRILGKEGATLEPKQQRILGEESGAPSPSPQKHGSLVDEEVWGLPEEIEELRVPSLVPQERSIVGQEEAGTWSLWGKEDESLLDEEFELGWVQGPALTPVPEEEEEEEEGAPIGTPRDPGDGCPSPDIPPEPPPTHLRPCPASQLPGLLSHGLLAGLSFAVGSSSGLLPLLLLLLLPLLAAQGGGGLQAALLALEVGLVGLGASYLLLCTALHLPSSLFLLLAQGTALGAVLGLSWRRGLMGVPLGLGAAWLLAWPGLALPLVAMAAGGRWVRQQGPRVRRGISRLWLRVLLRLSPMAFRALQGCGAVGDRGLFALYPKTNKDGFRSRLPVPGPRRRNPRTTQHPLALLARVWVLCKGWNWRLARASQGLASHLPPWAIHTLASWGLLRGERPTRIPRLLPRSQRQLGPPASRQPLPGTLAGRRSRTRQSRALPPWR
The experiment in a line: Inhibition of TAO2 in human HeLa cells lysate at 10 uM pre incubated for 15 mins followed by ATP acyl phosphate probe addition and measured after 10 mins by LC-MS/MS analysis relative to control. Format: subcellular. Particulars: time 25.0 min.

Experiment [5] is described as follows: Inhibition of MAP3K5/MAP3K6/MAP3K15 in human HeLa cells lysate at 10 uM pre incubated for 15 mins followed by ATP acyl phosphate probe addition and measured after 10 mins by LC-MS/MS analysis relative to control. Conditions: 25 min, condition cancer.
The target of experiment [6] is T3, Scaffold protein ILK (Homo sapiens) (UniProt Q13418).
T3 sequence (whole entry): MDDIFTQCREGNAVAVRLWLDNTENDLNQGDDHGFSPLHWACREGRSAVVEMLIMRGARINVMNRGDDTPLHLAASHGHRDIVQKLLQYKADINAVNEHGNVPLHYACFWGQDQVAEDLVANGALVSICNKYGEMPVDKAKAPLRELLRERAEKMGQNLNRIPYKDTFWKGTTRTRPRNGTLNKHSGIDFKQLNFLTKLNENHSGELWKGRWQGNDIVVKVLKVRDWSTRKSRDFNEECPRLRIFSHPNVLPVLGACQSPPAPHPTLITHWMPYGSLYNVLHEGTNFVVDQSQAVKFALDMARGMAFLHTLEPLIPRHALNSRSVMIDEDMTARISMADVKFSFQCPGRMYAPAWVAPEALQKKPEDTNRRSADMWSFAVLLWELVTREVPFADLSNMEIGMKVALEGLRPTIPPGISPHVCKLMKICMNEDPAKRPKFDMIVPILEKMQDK
Briefly: Inhibition of ILK in human HeLa cells lysate at 10 uM pre incubated for 15 mins followed by ATP acyl phosphate probe addition and measured after 10 mins by LC-MS/MS analysis relative to control. Format: subcellular. Conditions: time 25.0 min.

In experiment [7] the target is Ephrin type-A receptor 2 (Homo sapiens, UniProt P29317). Briefly: Inhibition of EphA2 in human HeLa cells lysate at 10 uM pre incubated for 15 mins followed by ATP acyl phosphate probe addition and measured after 10 mins by LC-MS/MS analysis relative to control. Format: subcellular. Conditions: time 25.0 min.
Chain of Ephrin type-A receptor 2 (P29317 whole entry): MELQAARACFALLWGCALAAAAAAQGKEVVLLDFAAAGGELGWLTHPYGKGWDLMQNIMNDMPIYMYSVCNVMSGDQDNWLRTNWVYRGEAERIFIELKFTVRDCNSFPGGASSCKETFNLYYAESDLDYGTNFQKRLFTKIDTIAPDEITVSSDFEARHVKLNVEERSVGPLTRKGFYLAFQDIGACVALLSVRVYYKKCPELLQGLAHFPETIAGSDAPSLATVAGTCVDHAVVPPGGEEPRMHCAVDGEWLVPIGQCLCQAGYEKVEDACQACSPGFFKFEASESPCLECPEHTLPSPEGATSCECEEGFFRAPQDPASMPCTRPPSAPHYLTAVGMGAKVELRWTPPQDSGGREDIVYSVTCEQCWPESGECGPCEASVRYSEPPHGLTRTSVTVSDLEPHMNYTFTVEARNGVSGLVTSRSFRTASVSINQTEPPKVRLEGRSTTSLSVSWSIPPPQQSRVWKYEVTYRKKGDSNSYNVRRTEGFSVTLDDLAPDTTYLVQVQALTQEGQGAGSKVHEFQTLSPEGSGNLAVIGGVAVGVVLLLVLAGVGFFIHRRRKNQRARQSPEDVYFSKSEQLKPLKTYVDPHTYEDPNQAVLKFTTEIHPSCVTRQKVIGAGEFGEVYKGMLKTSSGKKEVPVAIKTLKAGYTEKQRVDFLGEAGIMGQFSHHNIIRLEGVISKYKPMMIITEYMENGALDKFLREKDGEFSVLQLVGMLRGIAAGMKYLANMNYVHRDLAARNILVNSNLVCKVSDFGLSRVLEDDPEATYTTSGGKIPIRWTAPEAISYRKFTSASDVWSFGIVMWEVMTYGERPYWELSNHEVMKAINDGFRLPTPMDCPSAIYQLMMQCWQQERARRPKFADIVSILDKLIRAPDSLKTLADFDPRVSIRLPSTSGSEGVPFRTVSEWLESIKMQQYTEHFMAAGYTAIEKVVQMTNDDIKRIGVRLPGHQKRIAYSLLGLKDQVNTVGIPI
In experiment [8] the test system is Lewis lung carcinoma. Briefly: Antitumor activity against mouse LL2 cells transfected with Ad-BMK1 allografted in C57Bl/6 mouse assessed as reduction tumor growth at 50 mg/kg, ip administered on day 7 post implantation measured after 17 days. The experiment is classed as functional, organism-based. Particulars: time 10.0 day. Summed up:
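LL/2 cells (1×10^6) were injected s.c. into C57Bl/6 mice; 6 per group. Ad-EV or Ad-BMK1(AEF) was given intratumorally on days 7, 11, 15 and 19. Drug was dosed at 50 mg/kg i.p. twice daily from day 8 to day 20; control groups received carrier solution.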

Calls of active or inactive are those of the source. No cut-off for these calls is given here.

Chain of MAP/microtubule affinity-regulating kinase 3 (P27448 whole entry, looked up): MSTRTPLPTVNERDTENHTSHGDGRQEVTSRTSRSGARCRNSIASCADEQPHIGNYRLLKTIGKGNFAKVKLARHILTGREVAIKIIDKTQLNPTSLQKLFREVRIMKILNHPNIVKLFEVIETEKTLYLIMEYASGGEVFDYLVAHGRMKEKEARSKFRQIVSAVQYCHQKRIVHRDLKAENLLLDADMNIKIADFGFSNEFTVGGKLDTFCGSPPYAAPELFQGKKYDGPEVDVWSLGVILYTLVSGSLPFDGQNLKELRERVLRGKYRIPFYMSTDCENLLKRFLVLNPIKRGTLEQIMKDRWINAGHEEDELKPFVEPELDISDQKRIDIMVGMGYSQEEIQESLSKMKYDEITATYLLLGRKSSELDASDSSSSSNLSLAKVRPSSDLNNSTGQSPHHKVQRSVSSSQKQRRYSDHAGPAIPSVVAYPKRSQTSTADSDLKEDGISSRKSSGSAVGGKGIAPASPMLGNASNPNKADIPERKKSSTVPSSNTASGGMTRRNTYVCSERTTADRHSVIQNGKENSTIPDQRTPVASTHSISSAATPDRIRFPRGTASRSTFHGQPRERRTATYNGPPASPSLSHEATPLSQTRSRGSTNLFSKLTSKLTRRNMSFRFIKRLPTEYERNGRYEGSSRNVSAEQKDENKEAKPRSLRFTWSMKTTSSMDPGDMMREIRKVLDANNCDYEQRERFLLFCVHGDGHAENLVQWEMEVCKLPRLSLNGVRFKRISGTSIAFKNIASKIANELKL

As for `CCOc1cc(N2CCC(O)CC2)ccc1Nc1ncc2c(n1)N(C)c1ccccc1C(=O)N2C`, the IC50 in experiment [1] and in experiment [2] was greater than 50 µM in each case. In addition, the inhibition in experiment [3] was 4.8%; in experiment [4] it was 3.3%; in experiment [6], 13.3%; in experiment [7], -3.9%. The inhibition at 10 µM in experiment [5] worked out at 1.4%. The result in experiment [8] was Active.

What is called IC50 is the midpoint of a concentration-inhibition curve. A word on the inhibition: it is the relative decrease from the control value, in per cent.
